# Laboratory results reported in ChEMBL document CHEMBL1132144, “Synthesis of 9-O-substituted derivatives of 9-hydroxy-5, 6-dimethyl-6H-pyrido[4,3-b]carbazole-1-carboxylic acid (2-(dimethylamino)ethyl)amide and their 10- and 11-methyl analogues with improved antitumor activity” (J Med Chem, 1999).
# “And” between values parts separate entries of the source, which are not always exact repeats. Equal entries are not always repeated.
# Key:
# [1] = system: Mus musculus; assay: Percent median survival time of mice injected with P388 leukemia, at a subcutaneous compound dose of 160-320 mg/kg; assay type: functional
# [2] = system: Mus musculus; assay: Percent median survival time of mice injected with B16 melanoma, at a intraperitoneal compound dose of 10 mg/kg
# [3] = system: B16; assay: Inhibition of murine B16 melanoma cell proliferation measured by the MTT assay; assay type: functional, cell-based; settings: Mus musculus
# Summary of the method: (§1)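 Murine L1210 leukemia and B16 melanoma cells were grown in RPMI 1640 with 10% fetal calf serum, 2 mM L-glutamine, penicillin/streptomycin and 10 mM HEPES (pH 7.4). Cells were exposed to nine serial drug dilutions in triplicate for about four doubling times (L1210 48 h, B16 96 h), then read by microculture tetrazolium (MTT) assay. IC50 is the concentration halving optical density versus untreated controls, averaged over ≥2 independent experiments.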
# [4] = system: Mus musculus; assay: Long-term survivors among 21 mice infected with P388 leukemia, scored on day 60 at 160-320 mg/kg dose on day 1; assay type: functional
# Summary of the method: (§2)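 B6D2F1 mice in groups of 6–7 were inoculated ip on day 0 with 10^6 P388 cells. Dihydrochloride salts were dissolved in water and given iv on day 1 or on days 1, 5 and 9. Doses ranged from a low nontoxic dose to a toxic one. Long-term survivors were counted at day 60.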
# [5] = system: L1210; assay: Inhibition of murine L1210 leukemia cell proliferation measured by the MTT assay; assay type: functional, cell-based; settings: Mus musculus; summary of the method: as §1
# [6] = system: Mus musculus; assay: Long-term survivors among 21 mice infected with B16 melanoma, scored on day 90 at 10 mg/kg dose on days 1-9
# [7] = system: Mus musculus; assay: Percent median survival time of mice injected with P388 leukemia, at a intravenous compound dose of 80 mg/kg
# [8] = system: Mus musculus; assay: Long-term survivors among 14 mice infected with B16 melanoma, scored on day 90 at 5 mg/kg dose; assay type: functional
# Summary of the method: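 B6D2F1 mice were inoculated ip on day 0 with B16 tumor brei (1 g tumor in 10 mL 0.9% NaCl). Compounds were given ip daily on days 1–9. Long-term survivors were scored at day 90.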
# [9] = system: Mus musculus; assay: Long-term survivors among 12 mice infected with P388 leukemia, scored on day 60 at 80 mg/kg dose on day 1, 5, 9; assay type: functional; summary of the method: as §2
# [10] = system: Mus musculus; assay: Percent median survival time of mice injected with P388 leukemia, at a intravenous compound dose of 80 mg/kg on day1
# [11] = system: Mus musculus; assay: Percent median survival time of mice injected with P388 leukemia, at a intravenous compound dose of 80 mg/kg on day1,5,9
# [12] = system: Mus musculus; assay: Long-term survivors among 12 mice infected with P388 leukemia, scored on day 60 at 80 mg/kg dose on day 1; assay type: functional; summary of the method: as §2
# [13] = system: Mus musculus; assay: Percent median survival time of mice injected with B16 melanoma, at a intraperitoneal compound dose of 5 mg/kg
# [14] = system: Mus musculus; assay: Long-term survivors among 13 mice infected with B16 melanoma, scored on day 90 at 10 mg/kg dose on days 1-9
# [15] = system: Mus musculus; assay: Percent median survival time of mice injected with P388 leukemia, at a subcutaneous compound dose of 40 mg/kg; assay type: functional
# [16] = system: Mus musculus; assay: Long-term survivors among 13 mice infected with P388 leukemia, scored on day 60 at 80 mg/kg dose on day 1; assay type: functional; summary of the method: as §2
# [17] = system: Mus musculus; assay: Percent median survival time of mice intraperitoneally injected with P388 leukemia was determined from tested at 5 mg/kg at day1,5,9 dose to that of control; assay type: functional; settings: route intraperitoneal
# Summary of the method: (§3)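 P388 leukemia in B6D2F1 mice (groups of 6–7), 10^6 cells inoculated ip on day 0. Dihydrochloride salts were dissolved in water and given iv on day 1 or on days 1, 5, 9. Three doses were tested, then five if active. %T/C = median survival treated/control × 100, reported at the optimal dose (no toxic death, weight loss <20%), from one or two representative experiments.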
# [18] = system: Mus musculus; assay: Long-term survivors among 6 mice infected with P388 leukemia, scored on day 60 at 10 mg/kg dose; assay type: functional; summary of the method: as §2
# [19] = system: Mus musculus; assay: Long-term survivors among 6 mice infected with P388 leukemia, scored on day 60 at 5 mg/kg dose; assay type: functional; summary of the method: as §2
# [20] = system: Mus musculus; assay: Percent median survival time of mice intraperitoneally injected with P388 leukemia was determined from tested at 10 mg/kg at day1 dose to that of control; assay type: functional; summary of the method: as §3
# [21] = system: Mus musculus; assay: Percent median survival time of mice injected with B16 melanoma, at a intraperitoneal compound dose of 20 mg/kg
# [22] = system: Mus musculus; assay: Percent median survival time of mice injected with P388 leukemia at 160 mg/Kg dose; not tested; assay type: functional
# [23] = system: Mus musculus; assay: Long-term survivors among 7 mice infected with P388 leukemia, scored on day 60 at 240 mg/kg dose on day 1; assay type: functional
# Summary of the method: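 B6D2F1 mice in groups of 6–7 received 10^6 P388 cells ip on day 0. Dihydrochloride salts dissolved in water were injected iv on day 1 or on days 1, 5 and 9, at three doses and then five. Read-outs were % T/C (median survival treated/control × 100) and long-term survivors on day 60, both at the optimal dose (no toxic death, weight loss <20%).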
# [24] = system: Mus musculus; assay: Percent median survival time of mice injected with B16 melanoma at 80 mg/Kg subcutaneous dose; not tested; assay type: functional
# [25] = system: Mus musculus; assay: Percent median survival time of mice injected with P388 leukemia at 240 mg/Kg dose; not tested; assay type: functional
# [26] = system: Mus musculus; assay: Long-term survivors among 7 mice infected with B16 melanoma, scored on day 90 at 240 mg/kg dose on day 1; assay type: functional
# [27] = system: Mus musculus; assay: Percent median survival time of mice injected with B16 melanoma, at a intraperitoneal compound dose of 2.5-5 mg/kg
# [28] = species: Mus musculus; assay: Long-term survivors among 14 mice infected with B16 melanoma, scored on day 90 at optimal dose on days 1-9
# [29] = system: Mus musculus; assay: Percent median survival time of mice injected with P388 leukemia, at a subcutaneous compound dose of 20 mg/kg; assay type: functional
# [30] = system: Mus musculus; assay: Long-term survivors among 14 mice infected with P388 leukemia, scored on day 60 at 40 mg/kg dose on day 1; assay type: functional; summary of the method: as §2
# [31] = system: Mus musculus; assay: Percent median survival time of mice injected with P388 leukemia, at a intravenous compound dose of 40 mg/kg
smiles,measurement,setting,value
Cc1c2ccnc(C(=O)NCCN(C)C)c2cc2c3cc(OC(=O)CCCC(=O)O)ccc3n(C)c12,T/C,[1],>590%
same,T/C,[2],196%
same,IC50,[3],14.8 nM
same,LTS,[4],4
same,IC50,[5],19.7 nM
same,LTS,[6],2
same,T/C,[7],>582%
Cc1c2ccnc(C(=O)NCCN(C)C)c2cc2c3cc(O)ccc3n(C)c12,IC50,[3],5.4 nM
same,LTS,[8],0
same,LTS,[9],7
same,IC50,[5],13.1 nM
same,T/C,[10],227%
same,T/C,[11],>541%
same,LTS,[12],0
same,T/C,[13],174%
Cc1c2ccnc(C(=O)NCCN(C)C)c2cc2c3cc(OC(=O)c4cccnc4)ccc3n(C)c12,T/C,[2],190%
same,LTS,[14],0
same,IC50,[3],2.3 nM
same,T/C,[15],199% and 283%
same,IC50,[5],74.5 nM
same,LTS,[16],0
Cc1c2ccnc(C(=O)NCCN(C)C)c2cc2c3cc(OC(=O)N(C)c4ccccc4)ccc3n(C)c12,IC50,[3],1370 nM
same,T/C,[17],106%
same,LTS,[18],0
same,LTS,[19],0
same,T/C,[20],100%
same,IC50,[5],1170 nM
same,T/C,[21],101%
Cc1c2ccnc(C(=O)NCCN(C)C)c2cc2c3cc(OC(=O)NCCC(=O)O)ccc3n(C)c12,IC50,[3],78.7 nM
same,T/C,[22],109%
same,LTS,[23],0
same,T/C,[24],138%
same,T/C,[25],109%
same,IC50,[5],654 nM
same,LTS,[26],0
Cc1c2c(C(=O)NCCN(C)C)nccc2c(C)c2c1c1cc(OC(=O)CCCCC(=O)O)ccc1n2C,IC50,[3],6.3 nM
same,T/C,[27],361%
same,LTS,[28],4
same,T/C,[29],>600%
same,IC50,[5],45.9 nM
same,LTS,[30],11
same,T/C,[31],>600%
